Published values gathered from unrelated publications.
Lines come from different studies, so protocols differ.
Target: Sodium-dependent noradrenaline transporter (SLC6A2, Homo sapiens, UniProt P23975)

Compound | test | setting | endpoint | result
Clc1ccc(C(c2ccccc2)c2nnnn2CCCCN2CCC(CCc3ccccc3)CC2)cc1 (stereo not drawn) | transporter uptake, inhibitor |  | IC50 | 0.424 µM
CCC(C)C(=O)[C@]12C(=O)[C@](CC=C(C)C)(C[C@H](CC=C(C)C)[C@@]1(C)CCC=C(C)C)C(=O)C(CC=C(C)C)=C2O (stereo partly drawn) | ligand displacement, radioligand | cell membranes | Ki | 7.32 µM
CCn1c(-c2nc3ccc(C(=O)N4CCCC(N)C4)cc3n2C)cc2ccccc21 (stereo not drawn) | transporter uptake, inhibitor |  | IC50 | 39.8 µM
CCOC(=O)[C@@]12C[C@@H]1[C@@H](n1cnc3c(NC)nc(C#Cc4ccc(Cl)s4)nc31)[C@H](O)[C@@H]2O | ligand displacement, radioligand | cell membranes | Ki | > 8.4 µM
CNC(=O)[C@@]12C[C@@H]1[C@@H](n1cnc3c(NCc4cccc(Cl)c4)nc(C#Cc4ccccc4)nc31)[C@H](O)[C@@H]2O | ligand displacement, radioligand |  | Ki | 3.16 µM
Clc1ccc(C(c2ccccc2)c2nnnn2CCCN2CCC(Cc3ccccc3)CC2)cc1 (stereo not drawn) | transporter uptake, inhibitor |  | IC50 | 0.174 µM
CNc1nc(C#Cc2ccc(Cl)s2)nc2c1ncn2[C@H]1[C@H](O)[C@H](O)[C@]2(C(=O)OC)C[C@H]12 | ligand displacement, radioligand | cell membranes | Ki | > 10 µM
CCOC(=O)[C@@]12C[C@@H]1[C@@H](n1ccc3c(NC)nc(C#Cc4ccc(Cl)s4)nc31)[C@H](O)[C@@H]2O | transporter uptake, inhibitor, radiometric |  | IC50 | > 10 µM
CCn1c(-c2nc3cc(C(=O)N4CCC[C@@H](N)C4)cc(OC)c3n2C)cc2cccnc21 | transporter uptake, inhibitor |  | IC50 | 31.6 µM
O[C@@H]1[C@H](O)[C@@H]2C[C@@H]2[C@H]1n1cnc2c(NCCc3ccccc3)nc(C#Cc3ccccc3)nc21 | ligand displacement, radioligand |  | Ki | 2.8 µM
CCN(CC)c1ccc(C2Nc3ccc(C(=O)c4ccccc4)cc3NC3=C2C(=O)CC(C)(C)C3)cc1 (stereo not drawn) | cell-free assay, radioligand |  | Ki | 4.86 µM
Clc1ccc(CC2CCN(CCCCn3nnnc3C(c3ccccc3)c3ccccc3)CC2)cc1Cl | transporter uptake, inhibitor |  | IC50 | 0.724 µM
OCCCN1CC[C@@H]2C[C@H]1c1cc(-c3ccc(C(F)(F)F)cc3)ccc12 | ligand displacement, radioligand |  | Ki | 0.405 µM
Clc1ccc(C(c2ccc(Cl)cc2)c2nnnn2CCCCN2CCC(Cc3ccccc3)CC2)cc1 | transporter uptake, inhibitor |  | IC50 | 0.469 µM
CCCCN1CCC(COC(=O)c2ccc(N)c(OCF)c2)CC1 | cell-free assay, radioligand |  | Ki | 1.4 µM
